This is a sample that favours compounds with a hit; in the whole collection about 4.8% have one here.
Calb FLC – C. albicans growth inhibition with fluconazole, primary screen, CaCi-2 strain, Alamar Blue fluorescence. growth inhibition, % (test concentration not listed). C. albicans CaCi-2 (fluconazole-resistant clinical isolate) + fluconazole, 48 h. 300,000 tested, 0.57% active;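 active means growth inhibition above about 58% in most replicates, limit read from the data, passing the limit was not always enough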;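 further: all wells also contain fluconazole at 8 µg/ml as a sub-toxic cotreatment; 0% = median of DMSO wells and 100% = median of geldanamycin control wells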
ATG4B inhibitor – ATG4B protease inhibitors, primary screen, biochemical, fluorescence, uHTS | ATG4B cleavage of LC3-PLA2, NBD-HPC fluorescence, 1 h | inhibition, % at 8.33 µM | 340,000 tested, 0.51% active; in the data active means inhibition above about 40%
Target sequence (Q9Y4P1 whole entry, looked up): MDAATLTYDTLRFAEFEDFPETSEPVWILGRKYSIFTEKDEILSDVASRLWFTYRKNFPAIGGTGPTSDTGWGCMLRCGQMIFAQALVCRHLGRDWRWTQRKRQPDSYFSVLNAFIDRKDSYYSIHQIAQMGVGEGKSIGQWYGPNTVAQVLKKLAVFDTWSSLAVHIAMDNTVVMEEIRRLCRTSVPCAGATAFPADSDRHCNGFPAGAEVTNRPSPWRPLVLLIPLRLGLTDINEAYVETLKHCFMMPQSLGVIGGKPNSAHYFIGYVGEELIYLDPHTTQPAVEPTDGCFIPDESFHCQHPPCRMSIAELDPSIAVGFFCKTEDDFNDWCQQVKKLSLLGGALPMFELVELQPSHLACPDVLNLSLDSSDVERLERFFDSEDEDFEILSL
NALP1 inh – NALP1 inflammasome inhibitors in reconstituted yeast, colorimetric, S. cerevisiae, triplicate retest. S. cerevisiae NALP1/ASC/caspase-1 growth, X-gal OD620, 72 h. inhibition, % at 10 µM. 280,000 tested, 0.61% active. AID 2071, 2009; in the data active means inhibition mostly above about 24%, no sharp cut-off; inactive means mostly below about 32%
ALR inh – inhibitors of human ALR sulfhydryl oxidase, primary screen, biochemical, H2O2 detection, HRP-luminol luminescence, single point. FAD-linked sulfhydryl oxidase ALR (Homo sapiens), P55789. purified ALR, DTT oxidation. inhibition, % (no concentration beside the values). 290,000 tested, 3.8% active. AID 485317, 2010;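 active means mean replicate inhibition above about 79%, with every replicate also reaching it, limit read from the data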
UCH37 inh – inhibitors of human UCH37 deubiquitinase, primary screen, biochemical, Ub-AMC cleavage, fluorescence; 330,000 tested, 0.33% active; inhibition, % (test concentration not listed); Ubiquitin carboxyl-terminal hydrolase isozyme L5 (Homo sapiens), Q9Y5K5; purified proteasome/UCH37;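 active means mean inhibition over replicate wells above about 20%, limit read from the data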;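 further: 0% = compound-free wells with enzyme and 100% = wells lacking proteasome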
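system = Proteasome-associated human UCH37 deubiquitinase | amount = 0.15 nM proteasome as dispensed | medium = pH 7.4 Tris-HCl (50 mM) with ovalbumin, ATP-MgCl2, DTT | incubation = 30 min preincubation with enzyme, 25 min cleavage at room temperature | detection = AMC fluorescence 355/460 nm | read-out basis = percent inhibition | controls = no-proteasome and no-compound wells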
NLRP3 yeast inh – NALP3 inflammasome inhibitors in reconstituted yeast, primary screen, luminescence, uHTS. Yeast reconstituted NLRP3/ASC/caspase-1, beta-gal luminescence, 24 h. inhibition, % at 10 µM. 330,000 tested, 0.39% active. AID 2825, 2010;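 active means inhibition of 50% or more; inactive means inhibition below 50%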;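 further: plate controls were induced DMSO wells for no effect and uninduced yeast grown without galactose for full effect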
Starred values were filed as active, the others as inactive.

How did O=C(O)c1ccccc1SC1CC(=O)N(c2ccccc2)C1=O (centres undefined) do in these assays?
Calb FLC: -4; ATG4B inhibitor: 1; NALP1 inh: 57*; ALR inh: 6; UCH37 inh: 1; NLRP3 yeast inh: 18

Results for O=C(N/N=C/c1c(O)n(-c2ccc(Cl)cn2)c(=O)c2ccccc12)c1ccncc1 ?
Calb FLC: inconclusive; ATG4B inhibitor: 11; NALP1 inh: 12; ALR inh: 80*; UCH37 inh: 4; NLRP3 yeast inh: -3

What do the screens show for `CC(C)Oc1ccc(C(=O)N(CN2CCCC2=O)c2ccc(F)cc2)cc1`?
Calb FLC: 2; ATG4B inhibitor: 6; NALP1 inh: 41*; ALR inh: -5; UCH37 inh: 6; NLRP3 yeast inh: -3

What do the screens show for `Fc1cccc(C=NNc2nc3ccccc3[nH]2)c1`?
UCH37 inh: 2

Results for COc1cccc(C=NNC(=O)CSc2ccccc2C)c1OC ?
UCH37 inh: -1

Results for CC(C)N(CCCNC(=O)c1ccc(N2CCCC2=O)cc1)Cc1ccccc1 ?
Calb FLC: 7; ATG4B inhibitor: -3; NALP1 inh: -7; ALR inh: -4; UCH37 inh: 1; NLRP3 yeast inh: 10

How did O=C(CNC(=O)c1ccccc1)NN=Cc1ccc([N+](=O)[O-])s1 do in these assays?
UCH37 inh: 3

What do the screens show for `CC(=NOC(=O)c1ccc(OC(C)C)cc1)c1ccc(C)c(C)c1`?
UCH37 inh: 3

Results for Cc1nonc1C(=O)N1CCCC(Nc2ccc(C(C)C)cc2)C1 (centres undefined) ?
Calb FLC: 4; ATG4B inhibitor: 27; NALP1 inh: 20; ALR inh: -3; UCH37 inh: 1; NLRP3 yeast inh: 35

What do the screens show for `O=C(c1ccoc1)N1CCC2(CC1)Oc1ccc(F)cc1C(=O)C21CC(c2cccnc2)=NO1` (centres undefined)?
Calb FLC: 51; ATG4B inhibitor: -12; NALP1 inh: -22; ALR inh: 7; UCH37 inh: 2; NLRP3 yeast inh: 2

How did c1cc(CNc2ccc3c(c2)OCO3)ccn1 do in these assays?
Calb FLC: 4; ATG4B inhibitor: -12; NALP1 inh: 29; ALR inh: 87*; UCH37 inh: -9; NLRP3 yeast inh: 14

How did COc1ccc(C(=O)c2cc([N+](=O)[O-])ccc2N2CCN(C)CC2)cc1 do in these assays?
Calb FLC: 3; ATG4B inhibitor: -6; NALP1 inh: 27; ALR inh: 4; UCH37 inh: 6; NLRP3 yeast inh: 2

How did N#Cc1c(SCC(=O)Nc2ccccc2C(F)(F)F)sc2c(O)cc(=O)[nH]c12 do in these assays?
Calb FLC: -9; ATG4B inhibitor: 0; NALP1 inh: 8; ALR inh: 16; UCH37 inh: 6; NLRP3 yeast inh: 17

What do the screens show for `Cc1ccc(C)c(NC(=S)Nc2ncccc2C)c1`?
Calb FLC: -57; ATG4B inhibitor: 0; NALP1 inh: -8; ALR inh: 79*; UCH37 inh: 3; NLRP3 yeast inh: 21

How did O=C(Nc1ccc(N2CCOCC2)cc1)C1CCCN(S(=O)(=O)c2ccccc2)C1 (centres undefined) do in these assays?
Calb FLC: -3; ATG4B inhibitor: -9; NALP1 inh: 6; ALR inh: -11; UCH37 inh: 1; NLRP3 yeast inh: 1

How did COc1cccc(/C=N/NC(=O)CNC(=O)c2ccc3c(c2)OCCO3)c1O do in these assays?
Calb FLC: -57; ATG4B inhibitor: -7; NALP1 inh: 9; ALR inh: 94*; NLRP3 yeast inh: 7

What do the screens show for `O=C(Oc1c(CN2CCOCC2)cc(Cl)c2cccnc12)c1ccccc1F`?
Calb FLC: 102*; ATG4B inhibitor: -6; NALP1 inh: 2; UCH37 inh: 1; NLRP3 yeast inh: 47

Results for CCN(CCNC(=O)C1CCC(=O)N1Cc1ccc(C)cc1)c1ccccc1 (centres undefined) ?
Calb FLC: 8; ATG4B inhibitor: -8; NALP1 inh: -5; UCH37 inh: 4; NLRP3 yeast inh: -17

What do the screens show for `CC(=O)N(C1=C(N2CCOCC2)C(=O)c2ccccc2C1=O)c1ccc(C(=O)O)cc1`?
Calb FLC: 35; ATG4B inhibitor: 4; NALP1 inh: -6; ALR inh: -16; UCH37 inh: 24*; NLRP3 yeast inh: -11

How did Cc1ccc(-c2n[nH]c(=S)n2N=Cc2ccc(C)s2)cc1 do in these assays?
UCH37 inh: 4

Results for O=C(Nc1nc2cc3c(cc2s1)OCCO3)c1cccs1 ?
Calb FLC: -6; ATG4B inhibitor: -4; NALP1 inh: 5; ALR inh: 5; UCH37 inh: -46; NLRP3 yeast inh: 33
